Tested on: MS2 coat protein
Experiment: apparent Kd, MS2 coat protein; higher = weaker binding; RNA-MaP array; FMN 200 µM where present
Summary of the method: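 Each design was made on Illumina sequencing-chip clusters by stalled E. coli RNA polymerase and titrated with SNAP-549-labelled MS2 coat protein from 0.7 or 1.5 nM, doubling to 3 µM, in the absence and then the presence of constant ligand. The buffer was 100 mM Tris-HCl pH 7.5, 80 mM KCl, 4 mM MgCl2, BSA, DTT, yeast tRNA and Tween-20. The apparent Kd is the median of filtered per-cluster fits of binding curves, with green signal normalised to red-channel RNA signal and control-cluster median Fmax.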

[1] = designed as: OFF switch for flavin mononucleotide, no ligand
[2] = ligand present: flavin mononucleotide, designed as: OFF switch for flavin mononucleotide
[3] = designed as: ON switch for flavin mononucleotide, no ligand
[4] = ligand present: flavin mononucleotide, designed as: ON switch for flavin mononucleotide

Row | Sequence | apparent Kd [1] [nM] | apparent Kd [2] [nM] | apparent Kd [3] [nM] | apparent Kd [4] [nM]
1 | GUCAGCUCGUGAGGAUAUACAACACUGCUUCGGCAGUGUAUUAAGAUCACAUGAGGAUCACCCAUGUAGAAGGCACAAGCUGAU | 15.9 | 271 | – | –
2 | AAAGUUGGUAGGCCCUCGGCACAUGAGGAUCACCCAUGUAAGGAGGAUAUGCCCGGUACCCGCUGGCAGAAGGCCUUAUAAGAA | 12.2 | 110 | – | –
3 | CGGUGACGUGUAGGAUAUGGCGAUGGGUUUUGGCCAGAAGGACAUGAGGAUCACCCAUGUGGUAGAGGGCUGGCGGCCGCCCGU | 26.5 | 60 | – | –
4 | CACUGCAAUGUAGGAUAUCGACUGGAAUACAGUCGAGAAGGACAUGAGGAUCACCCAUGUACUUUGAGUGAAUAAUAAGCAGUG | 15.9 | 59.4 | – | –
5 | AAAGAUCCUCAGAAGGGCUCGUCCUAUAAGAUAGCAGGAUAUGAGGAGAUUGCCAAACAUGAGGAUCACCCAUGUAGUUGGAGU | – | – | 83.5 | 14.8
6 | UAAAAGCGAGGAUAUACAUGAGGAUCACCCAUGUGAGGCGAAACGCCUCGGGCCAUCAGUAGAAGGUGCAAAAC | 109 | 84.8 | – | –
7 | CUGUUGGGCUCAGGAUAUCGGGUUUAACAUGAGGAUCACCCAUGUCGUCUGCGAAAGCAGAAUCACGAGAAGGGAGACCAGCGA | – | – | 13.3 | 7.53
8 | CAGGAUAGAGGAUAUACAUAGAUACAGAUUCAUGUGAUCCUACAUGAGGAUCACCCAUGUAGAAGGCUAUCCUG | 315 | 39.5 | – | –
9 | AGAUCACAUGAGGAUCACCCAUGUGAGGAUAUGAUACUAUGUACUUCGGUACAUAGUAUCAGAAGGCGCGUGAA | 29.8 | 42.2 | – | –
10 | UUUUAACAUGAGGAUCACCCAUGUGAGGAUAUCGAAAUUUAUAUUAAUAUUAUUUAUUCGAGAAGGCACAUUUU | 120 | 145 | – | –
11 | UGAUAGGACAGAGGAUAUACGGAUAGGAUCUACUAUCAAACAAGUCCUACAUGAGGAUCACCCAUGUAGAAGGCUGUCCUAUCU | 16.1 | 22.2 | – | –
12 | GGUUGGCGAGGAUAUACAUGAGGAUCACCCAUGUGGUCCUGCGGUGGAAUCGCCCUUUGUAGAAGGCGCGGGUC | 49.5 | 44.7 | – | –
13 | GCGACGCGGGAAGGAUAUCCGCUCAGGAGUGUCUCAUGCUAACAUGAGGAUCACCCAUGUUGUCCGGAGAAGGUCCUGUCAGGC | 152 | 288 | – | –
14 | ACAUCGACAGGAUAUACGUGAGUGGAAAAAGUGUAUCCACUACAUGAGGAUCACCCAUGUAGAAGGGUCGAUGA | 18.5 | 19.8 | – | –
15 | GAGCCCGUCGAGGAUAUACACCAUAUAUGGCUUGUAGAAGGUGACACAUGAGGAUCACCCAUGUUUGUGGUACA | 63.2 | 35 | – | –
16 | UUAAAACGUGUGAGGAUAUCGAGAGUAGCUGAUCUCGAGAAGGCACAUGAGGAUCACCCAUGUGGCCUGCACCG | 14.6 | 14.7 | – | –
17 | AGAUAUAACUCAGGAUAUCAGCAUGGGUAGAUCACAUGAGGAUCACCCAUGUGCAUGUCCCGGCAUGAGAAGGGAGUAACGCAA | – | – | 43.2 | 52.2
18 | CACUGCAAUGUAGGAUAUCGACUGGAUAACAGUCGAGAAGGACAUGAGGAUCACCCAUGUACUAAUAGUGAUAAUAAAGCAGUG | 13.5 | 55 | – | –
19 | AGCUACGUUUCGUAGCAGCUAGGUGAGGAUAUUCAAUUGUUCACAUGAGGAUCACCCAUGUAUGUGAAGAAGGCGCCUAGAAAG | – | – | 7.16 | 5.34
20 | AUUAUAUAGACAGGAUAUUGAUUAUUAUUUUAACAUGAGGAUCACCCAUGUAGCCUUAUGUAUAGCAAGAAGGGUCAUUUAUUA | 135 | 206 | – | –
21 | GUAGAGUAGUGAGGAUAUACGAGAUCGAUAGAUCGGCGAUCCAUAUAUACAUGAGGAUCACCCAUGUAGAAGGCACUUCUCUAC | 6.99 | 103 | – | –
22 | GGGUACAUCGGAGGAUAUCAUGUAAAUACAUGAGGAUCACCCAUGUCGUACGAGAGUACGGAGAUUGAGAAGGCCGAUGUACCG | – | – | 24.9 | 15.3
23 | GUGUAGAUAGGAUAUGCGUGAGUCUAGCGAAGCUAGAUUCUACAUGAGGAUCACCCAUGUAGAAGGGUCUACAC | 17.2 | 18.5 | – | –

Source: the EternaBench riboswitch data
